# Scp-1 inhibitor – blocks human Scp-1 phosphatase activity | Recombinant Scp1, phosphopeptide, malachite green phosphate absorbance | inhibition, % at 20 µM | Q9GZU7 | actives 0.88% (n = 340,000);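 active = inhibition above about 50% at 20 µM, limit read from the data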;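 also: plate controls were DMSO wells with enzyme for no effect and wells lacking enzyme for full effect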
# Target sequence (Q9GZU7 76-261 limits assumed): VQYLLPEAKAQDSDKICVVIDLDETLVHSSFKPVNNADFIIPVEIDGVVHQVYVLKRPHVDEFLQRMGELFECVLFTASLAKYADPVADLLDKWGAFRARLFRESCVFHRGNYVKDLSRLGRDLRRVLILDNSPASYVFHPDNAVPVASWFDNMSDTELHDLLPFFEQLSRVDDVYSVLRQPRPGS
#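 Test system: SCP-1 catalytic domain; Buffer or medium: Acidic Tris acetate buffer with magnesium and detergent; Also added: Phosphorylated 17-residue peptide substrate; Compound: single 20 µM dose, 1% DMSO; Schedule: enzyme reaction 45 min at room temperature, colour 5 min, stabilisation 30 min; Signal: Phosphate-binding colour reagent, absorbance read at 630 nm.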
# LMPTP block – LMPTP (human) inhibition; P24666; actives 0.22% (n = 360,000); recombinant LMPTP-A, OMFP fluorogenic substrate, fluorescence intensity; inhibition, % at 20 µM;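 active = compounds that cut the enzyme signal by at least half of the control window in the single-dose screen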;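 also: plate controls were DMSO wells with enzyme plus substrate for no effect and substrate without enzyme for full effect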
# Target sequence (P24666 whole entry, looked up): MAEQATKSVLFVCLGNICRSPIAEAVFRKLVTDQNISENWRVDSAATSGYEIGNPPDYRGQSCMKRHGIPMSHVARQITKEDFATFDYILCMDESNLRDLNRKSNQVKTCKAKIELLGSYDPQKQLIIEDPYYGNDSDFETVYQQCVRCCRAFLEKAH
#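 test system = LMPTP-A | amount = 0.625 nM LMPTP-A final | reagent = fluorogenic phosphatase substrate OMFP at 400 µM final | incubation = 50 min at room temperature | benchmarks = no-enzyme low control, uninhibited high control | medium = Bis-Tris pH 6.0, DTT, detergent | signal = fluorescence intensity of OMFP turnover product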
# DNMT1 inh – blocks human DNA methyltransferase DNMT1; AID 588458; actives 0.83% (n = 360,000); inhibition (reported as % activation of signal), % at 10 µM; DNMT1 molecular beacon, Hinp1I cleavage, fluorescence; in the data active = inhibition above about 50%
# Rpn11 block – inhibitors of human proteasome Rpn11; O00487; human 26S proteasome, Ub4-pepOG fluorescence polarization; 20S core pre-blocked with epoxomicin; inhibition, % at 20 µM; actives 0.59% (n = 360,000); AID 588493;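 active = inhibition at 20 µM, scaled to each plate's controls, above about 33%, limit read from the data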
# STEP inh – blocks human striatal-enriched tyrosine phosphatase; P54829; recombinant STEP, OMFP fluorogenic substrate, fluorescence; inhibition, % at 20 µM; actives 0.25% (n = 360,000);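 active = inhibition at 20 µM, scaled per plate between control wells, above about 37%, limit read from the data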;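 also: 0% = DMSO with enzyme and substrate and 100% = substrate only without enzyme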
#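 Assay system: isolated STEP enzyme. Buffer or medium: pH 6.0 Bis-Tris with DTT and Tween 20. Also added: fluorogenic phosphatase substrate OMFP at 25 µM final. Dosing: 20 µM, 1% DMSO. Timing: 20 min reaction, room temperature, in the dark. Measured by: fluorescence intensity, excitation 480 nm, emission 540 nm. Evaluation: normalized % inhibition.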
# SUMO1 PPI mod – modulators of human SUMO1-mediated protein-protein interactions. inhibition, % at 20 µM. P63165. SUMO1 binding to a labelled peptide, TR-FRET, 1 h. actives 0.33% (n = 360,000). AID 602429; in the data active = inhibition above about 37%
# Target sequence (P63165 whole entry, looked up): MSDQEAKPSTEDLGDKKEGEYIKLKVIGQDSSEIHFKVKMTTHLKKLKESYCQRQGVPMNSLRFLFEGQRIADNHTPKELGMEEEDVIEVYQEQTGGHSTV
# Scp1 confirm – Scp-1 (human) inhibition, single-dose confirmed; shares compounds with Scp-1 inhibitor; recombinant SCP-1 catalytic domain, phosphate release, malachite green absorbance; inhibition, % at 20 µM; actives 61% (n = 2,500);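 also: plate controls were DMSO with enzyme for no effect and buffer wells lacking enzyme for full effect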
# Scp-1 MG ctr – counter-screen for Scp-1 inhibitors: colorimetric interference; Colorimetric interference counterscreen, malachite green absorbance 630 nm; 2,500 tested, under 10 active; apparent inhibition (interference), % at 20 µM; AID 540313; shares compounds with Scp-1 inhibitor;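 also: compounds added after enzyme reaction finished so only phosphate colour detection is probed; plate controls were DMSO wells with completed Scp-1 reaction for no effect and substrate wells lacking enzyme for full effect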
# Scp1 DSF – Scp-1 (human) binding by thermal shift | shares compounds with Scp-1 inhibitor | actives 25% (n = 1,500) | thermal shift relative to vanadate control, % at 40 µM | Recombinant SCP1, Sypro Orange thermal shift Tm | AID 540329;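 active = substances whose mean melting-temperature shift, as a percentage of the reference inhibitor's shift, reaches about 5.3%, limit read from the data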;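 also: 0% = Tm of DMSO wells and 100% = Tm with sodium orthovanadate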
# DNMT1 confirm – confirmation of human DNMT1 inhibitors; shares compounds with DNMT1 inh; DNMT1 molecular beacon HinP1I cleavage, fluorescence; inhibition, % at 10 µM; actives 8% (n = 2,300); AID 602385;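 active = average inhibition of at least 30% in the single-concentration confirmation test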
# Beacon interf – shows spectral interference in the DNMT1 beacon assay. activation (fluorescence interference), % at 10 µM. AID 602387. shares compounds with DNMT1 inh. actives 1% (n = 2,300). DNMT1 molecular beacon spectral interference counterscreen, fluorescence 485/520;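 active = activation of at least 30% at 10 µM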;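 also: DNMT1 catalytic domain with a HinP1I cleavage step and a FAM/dabcyl DNA beacon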
# * marks the source's active call; other numbers are inactive results; . = no result given. Hits are enriched below; roughly 2.3% of the tested compounds scored in any of these assays.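 The calls were made as follows, unless noted: active = inhibition of at least 30% at 20 µM; inactive = the rest.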
SMILES,Scp-1 inhibitor,LMPTP block,DNMT1 inh,Rpn11 block,STEP inh,SUMO1 PPI mod,Scp1 confirm,Scp-1 MG ctr,Scp1 DSF,DNMT1 confirm,Beacon interf
NC(=O)c1ccc(NC(=O)COC(=O)/C=C/c2ccc(Br)o2)cc1,74*,43,90*,6,24,62*,68*,-5,-1,2,0
Cc1ccc(NC(=O)N2CCC(NC(=O)c3cccc(C)c3)CC2)cc1,103*,1,7,4,0,-3,55*,-9,-7,.,.
COc1ccc(C(=O)Oc2ccc(/C=N/NC(=O)Cc3ccc([N+](=O)[O-])cc3)cc2)cc1,91*,13,53*,3,10,0,-11,-14,.,3,2
O=C(CN1C(=O)NC2(CCCC2)C1=O)OCCOc1ccc(Br)cc1,-7,0,-4,1,3,2,.,.,.,.,.
Cc1csc(NC(=O)c2cc(-c3ccco3)nc3ccccc23)n1,70*,28,96*,-25,1,13,53*,-15,11*,12,-2
Cc1cc(C(=O)OCC(=O)NC2CCCC2)c2ccccc2n1,5,-1,-1,2,2,-11,.,.,.,.,.
COc1ccc(C(=O)N/N=C\C(C)=C\c2ccccc2)cc1OC,7,0,-5,2,-2,-14,.,.,.,.,.
O=C(Nc1cccc(NC(=O)c2ccc(Br)o2)n1)c1ccc(Br)o1,6,3,15,31,2,34,.,.,.,.,.
CCC1(CC)NC(=O)N(CC(=O)Nc2sc3c(c2C(N)=O)CCC3)C1=O,68*,17,77*,20,-2,25,61*,-8,12*,4,-5
O=C(NC1CCCCC1)C(c1ccc(C(F)(F)F)cc1)n1c(=O)c(-c2ccccc2)nc2ccccc21 (stereo unspecified),.,-1,.,.,.,2,.,.,.,.,.
CSCCC(NC(=O)c1ccco1)C(=O)NC1CCCCCC1 (stereo unspecified),-4,-1,12,0,-1,1,.,.,.,.,.
COC(=O)C1=COC(OC2OC(CO)C(O)C(O)C2O)C2C1C=CC2(O)CO (stereo unspecified),58*,6,90*,-22,14,19,34*,-11,-6,3,-1
CC(Cc1c[nH]c2ccccc12)C(=O)NCc1ccco1 (stereo unspecified),103*,0,74*,-8,0,60*,60*,-16,-18,10,3
COc1ccc(CC(O)COS(N)(=O)=O)cc1 (stereo unspecified),-2,-1,9,-4,-4,8,.,.,.,.,.
CCOc1ncccc1C(=O)N(C)CC(=O)Nc1ccccc1SC,60*,0,4,5,-6,-1,-3,-7,.,.,.
Cc1ccc(Cl)cc1N1CCN(C(=O)CSc2ccsc2[N+](=O)[O-])CC1,55*,2,63*,2,2,-6,68*,-5,8.1*,0,-1
CSc1ccccc1NC(=O)c1noc2c1CCC2,63*,9,81*,-13,5,6,67*,-13,3,6,1
O=C(CCc1nnc2n(Cc3ccc(F)cc3)c(=O)c3ccccc3n12)N1CCN(c2ccccn2)CC1,2,2,1,-5,-1,0,.,.,.,.,.
Cc1cc(N)ccc1NC(=O)CN1CCCC1,-13,-2,-1,9,1,-1,.,.,.,.,.
Cc1ccc(-c2cn3cccc(C)c3n2)cc1,6,1,1,2,1,0,.,.,.,.,.
CCC1(C)NC(=O)N(CC(=O)Nc2sc3c(c2C(=O)OC)CCCCC3)C1=O (stereo unspecified),1,1,-6,1,1,3,.,.,.,.,.
Cc1ccc(-c2cc(C(=O)NCc3ccco3)c3ccccc3n2)o1,77*,7,92*,-9,8,17,71*,-8,5,4,2
CCN(CC)S(=O)(=O)c1cc(NC(=O)Cc2ccc(S(=O)(=O)N3CCOCC3)s2)ccc1Cl,-13,1,-3,6,-3,-10,.,.,.,.,.
CCc1cccc(NC(=O)CCCCCC2NC(=O)NC2C)c1 (stereo unspecified),-7,-2,1,-4,-2,2,-19,-16,.,.,.
COC(=O)[C@]12CCCCC=C1N(CCC1=CCCCC1)C(=O)[C@H](CC(=O)NCc1cccc3ccccc13)C2,.,6,.,.,.,7,.,.,.,.,.
SMILES,Scp-1 inhibitor,LMPTP block,DNMT1 inh,Rpn11 block,STEP inh,SUMO1 PPI mod,Scp1 confirm,Scp-1 MG ctr,Scp1 DSF,DNMT1 confirm,Beacon interf
Cc1cccc2c1NC(=O)C2(O)N1CCCC(C)C1 (stereo unspecified),0,-1,-3,-3,0,4,.,.,.,.,.
COc1ccc(-c2[nH][nH]c(=O)c2NC(=O)c2ccccn2)cc1,.,2,-13,-5,2,6,.,.,.,.,.
CC(C)c1onc(C(=O)N2CCN(c3ccccc3)CC2)c1[N+](=O)[O-],-14,-1,-2,3,1,-7,.,.,.,.,.
C=C(C)C(=O)Nc1cccc(C2=NOC3(C2)C[C@@H](C(N)=O)N(C(=O)c2cc([N+](=O)[O-])cc([N+](=O)[O-])c2C)C3)c1 (stereo partly specified),70*,1,96*,-2,1,46*,64*,-6,4,17,3
CN1CCc2c(sc(NC(=O)c3ccc(S(=O)(=O)N4CCCC4)cc3)c2C(N)=O)C1,4,2,-6,.,-2,-26,.,.,.,.,.
O=C(CC12CC3CC(CC(C3)C1)C2)NCc1ccc(F)cc1,-7,1,0,4,-1,-3,.,.,.,.,.
Cc1onc(-c2ccccc2Cl)c1C(=O)NCc1ccco1,83*,21,63*,-18,3,3,-7,-11,.,4,1

# Screens from PubChem.
